inhibition, Activity and IC50 data for 2 molecules are collected here from ChEMBL document CHEMBL4422643, “Physalactone and 4β-Hydroxywithanolide E Isolated from Physalis peruviana Inhibit LPS-Induced Expression of COX-2 and iNOS Accompanied by Abatement of Akt and STAT1” (J Nat Prod, 2019).

By IC50 is commonly meant the concentration that inhibits the measured activity by half.

In data set [1] the test system is RAW264.7. Description: Antiinflammatory activity against mouse RAW264.7 cells assessed as inhibition of LPS induced iNOS expression at 50 uM preincubated for 30 mins followed by LPS challenge and measured after 16 hrs by Western blot analysis. In kind it is functional, cell-based. In short, it runs like this:
(§1)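 RAW 264.7 cells in DMEM with 10% heat-inactivated FBS and penicillin/streptomycin at 37 °C, 5% CO2. Cells were pretreated 30 min at 50 μM, then given LPS 1 μg/mL for 16 h. iNOS and COX-2 protein were detected by Western blot (8–12% SDS-PAGE, PVDF, HRP secondary, chemiluminescence imaging), with equal total protein loaded by Bradford assay. n = 3.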

Data set [2] deals with RAW264.7. Description: Antiinflammatory activity against mouse RAW264.7 cells assessed as inhibition of LPS-induced nitric oxide production by measuring nitrite levels at 50 uM preincubated for 30 mins followed by LPS challenge and measured after 16 hrs by Griess assay (reference value: 32.4 +/- 0.9 uM). It counts as functional. On the technique in general: Griess reagent forms a coloured azo dye with nitrite.

Data set [3] concerns RAW264.7. The data set can be described thus: Antiinflammatory activity against mouse RAW264.7 cells assessed as inhibition of LPS induced COX2 expression at 50 uM preincubated for 30 mins followed by LPS challenge and measured after 16 hrs by Western blot analysis. In kind it is functional, cell-based. The method in brief:
as §1

In data set [4] the test system is RAW264.7. Description: Antiinflammatory activity against mouse RAW264.7 cells assessed as inhibition of LPS-induced nitric oxide production preincubated for 30 mins followed by LPS challenge and measured after 18 hrs by Griess assay. It counts as functional, cell-based. In short, it runs like this:
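Macrophages (RAW 264.7, 5 × 10^5/well, 24 h settle) were pretreated 30 min in phenol-red-free medium at 0.128–5.0 or 1.0–40 μM, then given LPS 1 μg/mL for 18 h. Culture-supernatant nitrite was read by Griess reaction, and an IC50 was estimated from the concentration–response. n = 3.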

Data set [5] concerns RAW264.7. Description: Antiinflammatory activity against mouse RAW264.7 cells assessed as inhibition of LPS induced iNOS expression preincubated for 30 mins followed by LPS challenge and measured after 16 hrs by Western blot analysis. In kind it is functional, cell-based. (A western blot detects proteins with antibodies after separation by electrophoresis.)
In data set [6] the test system is RAW264.7. The data set can be described thus: Antiinflammatory activity against mouse RAW264.7 cells assessed as inhibition of LPS induced COX2 expression preincubated for 30 mins followed by LPS challenge and measured after 16 hrs by Western blot analysis. In kind it is functional, cell-based.
For data set [7], the system named is RAW264.7. The data set can be described thus: Antiinflammatory activity against mouse RAW264.7 cells assessed as inhibition of LPS induced iNOS mRNA expression preincubated for 30 mins followed by LPS challenge and measured after 3 to 12 hrs by SYBR green dye based qRT-PCR analysis. In kind it is functional, cell-based. In short, it runs like this: (§2)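 RAW 264.7 cells were pretreated 30 min, then given LPS 1 μg/mL for 3, 6, 9 or 12 h. Total RNA went to qRT-PCR with SYBR Green for Nos2/Ptgs2. Values were normalized to β-actin by 2^−ΔΔCT and expressed as fold change versus unstimulated cells. n = 3; means ± SD; significance versus LPS-only at p < 0.05.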
On the technique in general: Quantitative PCR measures a nucleic acid by following its amplification.

The test system of data set [8] is RAW264.7. Description: Antiinflammatory activity against mouse RAW264.7 cells assessed as inhibition of LPS induced COX2 mRNA expression preincubated for 30 mins followed by LPS challenge and measured after 3 to 12 hrs by SYBR green dye based qRT-PCR analysis. It counts as functional, cell-based. The method in brief:
as §2

The nature of data set [9]: Effect on SAPK/JNK1/2 phosphorylation at T183/Y185 residues in mouse RAW264.7 cells at 40 uM measured after 30 mins by Western blot analysis. It counts as ADME, cell-based. The note with it: raw264.7, 0.5 h.
Data set [10] deals with T1, I-kappa-B kinase (Mus musculus) (UniProt Q60680+O88351+O88522). The data set can be described thus: Effect on IKK-mediated IkappaBalpha degradation in LPS-stimulated mouse RAW264.7 cells at 40 uM preincubated for 30 mins followed by LPS-stimulation and measured after 10 mins by Western blot analysis. It counts as cell-based. The method in brief: (§3)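 RAW 264.7 cells were pretreated 30 min with compound (5 or 40 μM), then given LPS 1 μg/mL for several time points. Western blots of whole-cell lysates probed IκBα, total and Ser473-phospho Akt, and total and Tyr701-phospho STAT1, with GAPDH as loading reference. Detection used HRP chemiluminescence.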

The target in data set [11] is T1, I-kappa-B kinase (Mus musculus). Description: Effect on IKK-mediated IkappaBalpha degradation in LPS-stimulated mouse RAW264.7 cells assessed as IkappaBalpha recovery at 40 uM preincubated for 30 mins followed by LPS-stimulation and measured after 20 to 240 mins by Western blot analysis. In kind it is cell-based. In short, it runs like this:
as §3

In data set [12] the target is RAC-alpha serine/threonine-protein kinase (Mus musculus) (UniProt P31750). The data set can be described thus: Inhibition of LPS-induced AKT phosphorylation at S473 residue in mouse RAW264.7 cells at 40 uM preincubated for 30 mins followed by LPS-stimulation and measured up to 240 mins by Western blot analysis. It counts as cell-based. In short, it runs like this: as §3
RAC-alpha serine/threonine-protein kinase (Mus musculus), sequence (P31750 whole entry): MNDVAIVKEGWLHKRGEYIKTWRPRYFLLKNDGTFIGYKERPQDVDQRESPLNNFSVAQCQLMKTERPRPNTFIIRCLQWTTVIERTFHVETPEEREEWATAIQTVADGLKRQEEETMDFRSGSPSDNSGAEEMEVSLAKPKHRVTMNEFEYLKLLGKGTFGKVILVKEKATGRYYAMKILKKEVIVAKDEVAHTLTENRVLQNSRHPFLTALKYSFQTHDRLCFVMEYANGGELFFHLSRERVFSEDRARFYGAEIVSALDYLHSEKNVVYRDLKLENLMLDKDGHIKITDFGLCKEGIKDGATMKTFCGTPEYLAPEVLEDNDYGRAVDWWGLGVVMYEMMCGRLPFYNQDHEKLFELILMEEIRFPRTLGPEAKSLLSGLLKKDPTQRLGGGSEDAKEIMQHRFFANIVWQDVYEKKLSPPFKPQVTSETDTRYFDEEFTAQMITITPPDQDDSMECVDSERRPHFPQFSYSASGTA

Data set [13] deals with RAW264.7. Description: Effect on total AKT expression in LPS-stimulated mouse RAW264.7 cells at 40 uM preincubated for 30 mins followed by LPS-stimulation and measured up to 240 mins by Western blot analysis. The note with it: raw264.7, 4 h. It counts as ADME, cell-based. The method in brief: as §3
Data set [14] concerns the target T2, Signal transducer and activator of transcription 1 (Mus musculus) (UniProt P42225).
T2 sequence (whole entry): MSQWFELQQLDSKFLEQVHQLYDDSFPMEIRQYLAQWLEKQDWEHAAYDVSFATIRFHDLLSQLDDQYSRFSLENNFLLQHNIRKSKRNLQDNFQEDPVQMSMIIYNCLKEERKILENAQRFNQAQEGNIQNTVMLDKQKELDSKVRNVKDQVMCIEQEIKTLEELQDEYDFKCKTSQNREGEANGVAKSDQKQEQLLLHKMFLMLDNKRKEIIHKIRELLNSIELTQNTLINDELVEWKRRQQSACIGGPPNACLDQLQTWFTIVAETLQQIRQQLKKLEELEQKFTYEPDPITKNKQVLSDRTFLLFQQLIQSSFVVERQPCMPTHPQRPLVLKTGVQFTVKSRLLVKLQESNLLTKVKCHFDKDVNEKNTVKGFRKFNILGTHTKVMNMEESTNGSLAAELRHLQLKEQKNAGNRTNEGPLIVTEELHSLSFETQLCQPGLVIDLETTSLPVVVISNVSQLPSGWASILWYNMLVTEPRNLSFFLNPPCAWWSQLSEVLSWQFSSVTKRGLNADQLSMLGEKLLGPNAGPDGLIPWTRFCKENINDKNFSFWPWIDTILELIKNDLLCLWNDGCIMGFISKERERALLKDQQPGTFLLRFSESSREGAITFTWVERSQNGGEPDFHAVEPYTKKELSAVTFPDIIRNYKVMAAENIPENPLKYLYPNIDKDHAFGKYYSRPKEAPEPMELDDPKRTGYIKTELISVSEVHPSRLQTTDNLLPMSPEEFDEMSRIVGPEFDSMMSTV
Description: Inhibition of LPS-induced STAT1 phosphorylation at Y701 residue in mouse RAW264.7 cells at 40 uM preincubated for 30 mins followed by LPS-stimulation and measured up to 240 mins by Western blot analysis. It counts as cell-based. In short, it runs like this: as §3

The test system of data set [15] is RAW264.7. The data set can be described thus: Effect on total STAT1 expression in LPS-stimulated mouse RAW264.7 cells at 40 uM preincubated for 30 mins followed by LPS-stimulation and measured up to 240 mins by Western blot analysis. It counts as ADME, cell-based. Particulars: raw264.7, 4 h. The method in brief:
as §3

Data set [16] in a line: Effect on SAPK/JNK1/2 phosphorylation at T183/Y185 residues in mouse RAW264.7 cells at 5 uM measured after 30 mins by Western blot analysis. In kind it is ADME, cell-based. The note with it: raw264.7, 0.5 h.
The target of data set [17] is T1, I-kappa-B kinase (Mus musculus). The data set can be described thus: Effect on IKK-mediated IkappaBalpha degradation in LPS-stimulated mouse RAW264.7 cells at 5 uM preincubated for 30 mins followed by LPS-stimulation and measured after 10 mins by Western blot analysis. It counts as cell-based. In short, it runs like this: as §3
The target is the same in data set [18]. The data set can be described thus: Effect on IKK-mediated IkappaBalpha degradation in LPS-stimulated mouse RAW264.7 cells assessed as IkappaBalpha recovery at 5 uM preincubated for 30 mins followed by LPS-stimulation and measured after 20 to 240 mins by Western blot analysis. It counts as cell-based. The method in brief:
as §3

Data set [19] deals with RAC-alpha serine/threonine-protein kinase (Mus musculus) (UniProt P31750). The data set can be described thus: Inhibition of LPS-induced AKT phosphorylation at S473 residue in mouse RAW264.7 cells at 5 uM preincubated for 30 mins followed by LPS-stimulation and measured up to 240 mins by Western blot analysis. In kind it is cell-based. In short, it runs like this:
as §3

Data set [20] has as its system RAW264.7. The data set can be described thus: Effect on total AKT expression in LPS-stimulated mouse RAW264.7 cells at 5 uM preincubated for 30 mins followed by LPS-stimulation and measured up to 240 mins by Western blot analysis. In kind it is ADME, cell-based. The note with it: raw264.7, 4 h. In short, it runs like this:
as §3

For data set [21], the target named is T2, Signal transducer and activator of transcription 1 (Mus musculus). The data set can be described thus: Inhibition of LPS-induced STAT1 phosphorylation at Y701 residue in mouse RAW264.7 cells at 5 uM preincubated for 30 mins followed by LPS-stimulation and measured up to 240 mins by Western blot analysis. It counts as cell-based. In short, it runs like this:
as §3

Data set [22] concerns RAW264.7. The data set can be described thus: Effect on total STAT1 expression in LPS-stimulated mouse RAW264.7 cells at 5 uM preincubated for 30 mins followed by LPS-stimulation and measured up to 240 mins by Western blot analysis. It counts as ADME, cell-based. Particulars: raw264.7, 4 h. In short, it runs like this:
as §3

Calls of active or inactive are those of the source. The calls are words filed in the database; no cut-off is given here.

For `CO[C@H]1CC(=O)[C@]2(C)[C@H]3CC[C@]4(C)[C@](O)([C@@](C)(O)[C@H]5CC(C)=C(C)C(=O)O5)CC[C@@]4(O)[C@@H]3C[C@H]3O[C@]32[C@H]1O`, the inhibition entry (in the data set on RAW264.7 [1]; with RAW264.7 [3]; in data set [12]; in data set [14]) was “Active” each time. Moreover, the Activity with RAW264.7 [2] was 1.1 µM; in [9], “Not Active”; in the data set with RAW264.7 [13], “Non-Toxic”; in the data set on RAW264.7 [15], “Non-Toxic”. In the data set on RAW264.7 [4], the IC50 stood at 13.8 µM. The inhibition result with RAW264.7 [5], in the data set with RAW264.7 [6], in the data set on RAW264.7 [7] and with RAW264.7 [8] was “Dose-dependent effect” each time. Further, the outcome in [10] and in [11] was inactive.
For `CC1=C(C)C(=O)O[C@@H]([C@](C)(O)[C@]2(O)CC[C@@]3(O)[C@@H]4C[C@H]5O[C@]56[C@@H](O)C=CC(=O)[C@]6(C)[C@H]4CC[C@]23C)C1`, the inhibition result (in the data set on RAW264.7 [1]; in the data set on RAW264.7 [3]; in [19]; in [21]) was “Active” throughout. The Activity in the data set on RAW264.7 [2] is 0.9 µM; in data set [16], “Not Active”; in the data set with RAW264.7 [20] it was “Non-Toxic”; with RAW264.7 [22], “Non-Toxic”. Moreover, the IC50 with RAW264.7 [4] was found to be 1.8 µM. Further, the inhibition result with RAW264.7 [5], with RAW264.7 [6], with RAW264.7 [7] and in the data set with RAW264.7 [8] was “Dose-dependent effect” each time. In addition, the outcome in [17] and in data set [18] was inactive.
